The source of these data is ChEMBL document CHEMBL2331277, “Design, synthesis and pharmacological evaluation of omeprazole-like agents with anti-inflammatory activity” (2013).

The term inhibition in vivo denotes the change of the read-out against control, counted positive when it falls.

Molecules are shown by their SMILES.

Test [1] deals with Rattus norvegicus. Description: Antiulcerogenic activity in pylorus ligation-induced gastric ulcer Sprague-Dawley rat model assessed as volume of gastric juice at 3.6 mg/kg, po for 3 days (Rvb =5.96 +/-0.80 ml ). It is filed as functional.
The subject of test [2] is Mus musculus. Description: Antiulcerogenic activity in ethanol-induced gastric ulcer Swiss albino mouse model assessed as lesion length at 3.6 mg/kg administered intragastrically for 3 days. It is filed as functional, Stomach. The settings on record: route intragastric. The method in brief: (§1)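 Mice, n = 6 per group, given 3.6 or 7.2 mg/kg, omeprazole 3.6 mg/kg, or vehicle (0.25% w/v carboxymethyl cellulose) for 3 days. After a 24 h fast, 90% ethanol (10 ml/kg) was given intragastrically. Animals were killed 1 h later. Stomachs were opened along the greater curvature and lesion lengths measured under a microscope.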

In test [3] the test system is Rattus norvegicus. Description: Antiinflammatory activity against carrageenan-induced paw edema in Sprague-Dawley rat assessed as paw volume at 20 mg/kg, po measured 60 mins post challenge by plethysmometer (reference value: 0.90 +/- 0.03 ml). It is filed as functional. (Carrageenan injected into the paw causes an acute inflammation.)
The test system of test [4] is Rattus norvegicus. Description: Antiulcerogenic activity in pylorus ligation-induced gastric ulcer Sprague-Dawley rat model assessed as pH of gastric juice at 3.6 mg/kg, po for 3 days (Rvb =2.60 +/-0.55 ). It is filed as functional.
The subject of test [5] is Rattus norvegicus. Description: Antiulcerogenic activity in pylorus ligation-induced gastric ulcer Sprague-Dawley rat model assessed as stomach peptic activity measuring tyrosine release for 4 hrs at 7.2 mg/kg, po for 3 days (Rvb =5.70 +/-2.40 ug/ml ). It is filed as functional. The method in brief:
(§2)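 Pylorus-ligated rat model as above (3-day oral dosing, 3.6 or 7.2 mg/kg, 5 h ligation). Gastric juice sample (0.1 ml) was incubated with 2.9 ml acid hemoglobin substrate (2.5 g/100 ml, pH 2.2) for 30 min at 37 °C. Reaction was stopped with ice-cold 0.6 M TCA and centrifuged. Liberated amino acids were read by Lowry, expressed as µg tyrosine/ml.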

In test [6] the test system is Rattus norvegicus. Description: Antiulcerogenic activity in pylorus ligation-induced gastric ulcer Sprague-Dawley rat model assessed as pH of gastric juice at 7.2 mg/kg, po for 3 days (Rvb =2.60 +/-0.55 ). It is filed as functional.
Test [7] has as its system Rattus norvegicus. As to the kind of experiment: Antiinflammatory activity against carrageenan-induced paw edema in Sprague-Dawley rat assessed as inhibition of paw volume at 30 mg/kg, po measured 180 mins post challenge by plethysmometer. It is filed as functional. The note with it: 3 h.
Test [8] has as its system Rattus norvegicus. As to the kind of experiment: Antiinflammatory activity against carrageenan-induced paw edema in po dosed Sprague-Dawley rat assessed as inhibition of paw volume measured 180 mins post challenge by plethysmometer. It is filed as functional, organism-based.
Test [9] deals with Rattus norvegicus. As to the kind of experiment: Antiinflammatory activity against carrageenan-induced paw edema in Sprague-Dawley rat assessed as inhibition of paw volume at 20 mg/kg, po measured 180 mins post challenge by plethysmometer. The settings on record: 3 h. It is filed as functional.
In test [10] the test system is Rattus norvegicus. Description: Antiulcerogenic activity in pylorus ligation-induced gastric ulcer Sprague-Dawley rat model assessed as stomach H+/K+-ATPase activity measuring Pi release per hour per mg protein at 3.6 mg/kg, po for 3 days (Rvb =11.44 +/-1.5 umol ). It is filed as functional.
In test [11] the test system is Rattus norvegicus. As to the kind of experiment: Antiinflammatory activity against carrageenan-induced paw edema in Sprague-Dawley rat assessed as paw volume at 30 mg/kg, po measured 60 mins post challenge by plethysmometer (reference value: 0.90 +/- 0.03 ml). It is filed as functional.
Test [12] relates to Rattus norvegicus. Description: Antiulcerogenic activity in pylorus ligation-induced gastric ulcer Sprague-Dawley rat model assessed as stomach H+/K+-ATPase activity measuring Pi release per hour per mg protein at 7.2 mg/kg, po for 3 days (Rvb =11.44 +/-1.5 umol ). It is filed as functional.
Test [13] concerns Rattus norvegicus. As to the kind of experiment: Antiulcerogenic activity in pylorus ligation-induced gastric ulcer Sprague-Dawley rat model assessed as stomach peptic activity measuring tyrosine release for 4 hrs at 3.6 mg/kg, po for 3 days (Rvb =5.70 +/-2.40 ug/ml ). It is filed as functional. The method in brief:
as §2

Test [14] deals with Mus musculus. As to the kind of experiment: Antiulcerogenic activity in ethanol-induced gastric ulcer Swiss albino mouse model assessed as inhibition of ulceration at 7.2 mg/kg administered intragastrically for 3 days relative to control. It is filed as functional. The note with it: Stomach, po, 72 h, route intragastric. The method in brief:
as §1

Test [15] has as its system Rattus norvegicus. Description: Antiulcerogenic activity in pylorus ligation-induced gastric ulcer Sprague-Dawley rat model assessed as volume of gastric juice at 7.2 mg/kg, po for 3 days (Rvb =5.96 +/-0.80 ml ). It is filed as functional.
Test [16] relates to Rattus norvegicus. Description: Antiinflammatory activity against carrageenan-induced paw edema in Sprague-Dawley rat assessed as paw volume at 20 mg/kg, po measured 120 mins post challenge by plethysmometer (reference value: 1.13 +/- 0.04 ml). It is filed as functional.
Test [17] concerns Mus musculus. Description: Antiulcerogenic activity in ethanol-induced gastric ulcer Swiss albino mouse model assessed as lesion length at 7.2 mg/kg administered intragastrically for 3 days. It is filed as functional, Stomach. The note with it: route intragastric. The method in brief: as §1
The subject of test [18] is Rattus norvegicus. As to the kind of experiment: Antiinflammatory activity against carrageenan-induced paw edema in Sprague-Dawley rat assessed as paw volume at 30 mg/kg, po measured 120 mins post challenge by plethysmometer (reference value: 1.13 +/- 0.04 ml). It is filed as functional.
Test [19] relates to Rattus norvegicus. Description: Antiinflammatory activity against carrageenan-induced paw edema in Sprague-Dawley rat assessed as paw volume at 10 mg/kg, po measured 60 mins post challenge by plethysmometer (reference value: 0.90 +/- 0.03 ml). It is filed as functional.
Test [20] has as its system Mus musculus. Description: Antiulcerogenic activity in ethanol-induced gastric ulcer Swiss albino mouse model assessed as inhibition of ulceration at 3.6 mg/kg administered intragastrically for 3 days relative to control. It is filed as functional. The settings on record: Stomach, po, 72 h, route intragastric. The method in brief: as §1
Test [21] concerns Rattus norvegicus. As to the kind of experiment: Antiinflammatory activity against carrageenan-induced paw edema in Sprague-Dawley rat assessed as inhibition of paw volume at 10 mg/kg, po measured 180 mins post challenge by plethysmometer. It is filed as functional. The note with it: 3 h.
Test [22] relates to Rattus norvegicus. Description: Antiinflammatory activity against carrageenan-induced paw edema in Sprague-Dawley rat assessed as paw volume at 10 mg/kg, po measured 120 mins post challenge by plethysmometer (reference value: 1.13 +/- 0.04 ml). It is filed as functional.

Turning to `COc1ccnc(CNc2ccc3[nH]c(C)nc3c2)c1OC`, the Activity was 2.98 mL with Rattus norvegicus [1]; 88 mm in the test with Mus musculus [2]; 0.7 mL with Rattus norvegicus [3]; 4.74 µg/mL with Rattus norvegicus [5]; 7.91 µmol in the test with Rattus norvegicus [10]; 0.65 mL with Rattus norvegicus [11]. Moreover, the Activity with Rattus norvegicus [12] was 6.88 µmol; with Rattus norvegicus [13], 5.02 µg/mL; in the test on Rattus norvegicus [15] it was 2.6 mL; with Rattus norvegicus [16] it was 0.69 mL; with Mus musculus [17], 67 mm; in the test with Rattus norvegicus [18] it was 0.65 mL. Also, the values for the Activity in the test on Rattus norvegicus [19] and in the test on Rattus norvegicus [22] were 0.7 mL and 0.88 mL, respectively. The pH in the test on Rattus norvegicus [4] amounted to 3.64; with Rattus norvegicus [6] it was 4.01. For the same compound, the inhibition in vivo at 30 mg/kg with Rattus norvegicus [7] came to 61%. The inhibition entry in the test on Rattus norvegicus [8] is “Dose-dependent effect”. In the test on Rattus norvegicus [9], the inhibition in vivo at 20 mg/kg was determined as 57%. Moreover, the inhibition in vivo at 7.2 mg/kg with Mus musculus [14] was determined as 46.8%. The inhibition in vivo at 3.6 mg/kg with Mus musculus [20] was determined as 30%. Also, the inhibition in vivo at 10 mg/kg in the test on Rattus norvegicus [21] turned out to be 15%.
